Test results as given in ChEMBL document CHEMBL3784932, “Design, synthesis and docking studies of novel dipeptidyl boronic acid proteasome inhibitors constructed from αα- and αβ-amino acids” (Bioorg Med Chem Lett, 2016).

Legend:
[1] = target: T1, Proteasome Macropain subunit MB1 (Homo sapiens, UniProt P28074); assay: Inhibition of chymotrypsin like activity of human erythrocyte-derived 20S proteasome preincubated for 10 mins using Suc-LLVY-AMC as substrate after 60 mins by fluorescence assay
T1 sequence (P28074 whole entry): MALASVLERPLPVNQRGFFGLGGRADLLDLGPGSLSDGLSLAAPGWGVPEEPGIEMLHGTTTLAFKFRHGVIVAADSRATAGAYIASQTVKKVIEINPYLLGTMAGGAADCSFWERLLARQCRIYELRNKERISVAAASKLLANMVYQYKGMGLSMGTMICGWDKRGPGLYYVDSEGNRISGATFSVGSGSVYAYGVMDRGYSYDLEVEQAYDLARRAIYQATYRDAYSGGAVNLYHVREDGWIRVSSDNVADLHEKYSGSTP
Method in brief: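 Enzymatic IC50 from eight inhibitor concentrations, each point assayed in duplicate; β5 (chymotrypsin-like) subunit of human proteasome.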

[2] = Cytotoxicity against human U266 cells after 72 hrs by MTS assay; type: functional, cell-based; details: U-266, 72 h
Method in brief: (§1)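 Cellular IC50 from a ten-concentration series, each concentration tested in triplicate.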

[3] = Cytotoxicity against human RPMI8226 cells after 72 hrs by MTS assay; type: functional, cell-based; details: RPMI-8226, 72 h; method in brief: as §1
[4] = Cytotoxicity against human ARH77 cells after 72 hrs by MTS assay; type: functional, cell-based; details: ARH-77, 72 h; method in brief: as §1

Structure (SMILES) | IC50 ([1]; read-out: IC50) | IC50 [1] | IC50 [2] | IC50 [3] | IC50 [4]
COCC(=O)N[C@@H](Cc1ccccc1)C(=O)N[C@@H](CC(C)C)B(O)O | 6.31 nM |  | 6.04 nM | 4.56 nM | 5.72 nM
CC(C)C[C@H](NC(=O)[C@H](Cc1ccccc1)NC(=O)CC(C)(C)C)B(O)O | 4.69 nM |  | 8.01 nM |  | 8.31 nM
CC(C)C[C@@H](NC(=O)CC(NC(=O)[C@H]1CCCc2ccccc21)c1cccc(F)c1)B(O)O (some centres undefined) | 1.02 nM |  |  |  | 
CC(C)C[C@H](NC(=O)[C@H](Cc1ccccc1)NC(=O)C1CCCC1)B(O)O | 4.82 nM |  | 2.48 nM |  | 3.87 nM
CCCC(=O)N[C@@H](Cc1ccccc1)C(=O)N[C@@H](CC(C)C)B(O)O | 6.94 nM |  | 8.51 nM | 5.61 nM | 7.87 nM
CC(C)C[C@H](NC(=O)[C@H](Cc1ccccc1)NC(=O)c1cnccn1)B(O)O [BORTEZOMIB] |  |  | 5.73 nM |  | 6.07 nM

Second part, led by results:

IC50 ([1]; read-out: IC50) | IC50 [1] | Structure (SMILES) | IC50 [2] | IC50 [3] | IC50 [4]
8.47 nM |  | COCCC(=O)N[C@@H](Cc1ccccc1)C(=O)N[C@@H](CC(C)C)B(O)O | 11.5 nM | 7.32 nM | 9.03 nM
 | Not Active | O=C(N[C@@H](Cc1ccccc1)C(=O)N[C@H](CB(O)O)c1ccccc1)c1ccccc1 |  |  | 
 | Not Active | O=C(N[C@@H](Cc1ccccc1)C(=O)N[C@@H](CCc1ccccc1)CB(O)O)c1ccccc1 |  |  | 
 | Not Active | CC(C)C[C@@H](CB(O)O)NC(=O)[C@H](Cc1ccccc1)NC(=O)c1ccccc1 |  |  | 
 | Not Active | O=C(N[C@@H](Cc1ccccc1)C(=O)N[C@H](CB(O)O)c1ccccc1)c1cnccn1 |  |  | 
 | Not Active | O=C(N[C@@H](Cc1ccccc1)C(=O)N[C@@H](CCc1ccccc1)CB(O)O)c1cnccn1 |  |  | 
 | Not Active | CC(C)C[C@@H](CB(O)O)NC(=O)[C@H](Cc1ccccc1)NC(=O)c1cnccn1 |  |  | 
1.2 nM |  | CC(C)C[C@H](NC(=O)[C@H](Cc1ccccc1)NC(=O)[C@H]1CCCc2ccccc21)B(O)O |  |  | 
1.6 nM |  | CC(C)C[C@H](NC(=O)[C@H](Cc1ccccc1)NC(=O)c1cccc2c1CCCC2)B(O)O |  |  | 
